Sampled rows, rich in hits. Any-hit rate of the full collection: about 1.7%.
Vif imaging = HIV Vif self-association inhibitors, primary screen, imaging, HEK293T, single point. inhibition, % at 7.49 µM. HEK293T cells, Vif self-association by quenched fluorescence, 24 h. 340,000 compounds, 0.35% hits; in the data active = inhibition above about 50%, passing the limit was not always enough; inconclusive = no clear call, values can overlap the other calls; inactive = below about 31%
T cell modulator = modulators of CD8 T cell-vesicle binding, primary screen, mouse 2C CD8+ T cells, flow cytometry | 2C CD8+ T cell-vesicle binding; hits give low values | response (vesicle binding), % at 7 µM | 330,000 compounds, 0.068% hits | AID 2052, 2009;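 active = response, share of CD8 T cells binding vesicles, and their 90th percentile fluorescence all below set limits, cut at about 80% in these data, passing the limit was not always enough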;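 also: values below 100% mean blocked vesicle binding to the CD8+ T cells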
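System: murine 2C transgenic CD8+ T lymphocytes; also added: QL9-loaded Drosophila micro-vesicles; times: binding 1.5 h at 37 °C; measured by: flow cytometry, PE anti-B7-1 (FL2) versus Alexa647 anti-CD8 (FL8), PFA-fixed; control set: Peptide-free naked vesicles (low) and QL9 vesicles with 0.7% DMSO vehicle (high)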
Myeloid diff MLP = induction of myeloid progenitor differentiation, primary screen, cell-based, flow cytometry, MLPCN library. calls only at 10 µM. ER-HoxA9 myeloid progenitors, lysozyme-GFP differentiation. 360,000 compounds, 1% hits. AID 624256, 2012;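 active = normalized GFP-positive differentiation at or above the plate's own cutoff, the solvent-only control mean plus 3 SD; inconclusive = no clear call, values can overlap the other calls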;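 also: cells exposed to compound for four days before flow analysis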
DSG3 Ab inh = inhibitors of pemphigus antibody binding to DSG3, primary screen, biochemical, bead-based, flow cytometry, scFv-GFP | Desmoglein-3 (Homo sapiens), P32926 | DSG3-coupled beads, scFv-anti-DSG3-GFP binding; hits give low values | binding (percent of control), % at 10 µM | 310,000 compounds, 0.48% hits | AID 588358, 2011;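 active = binding more than 3 SD below its plate's average and above zero; inconclusive = below that plate limit but binding exactly zero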;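 also: hits lower antibody fragment binding to DSG3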
Target sequence (P32926 whole entry, looked up, the tested form may be a part): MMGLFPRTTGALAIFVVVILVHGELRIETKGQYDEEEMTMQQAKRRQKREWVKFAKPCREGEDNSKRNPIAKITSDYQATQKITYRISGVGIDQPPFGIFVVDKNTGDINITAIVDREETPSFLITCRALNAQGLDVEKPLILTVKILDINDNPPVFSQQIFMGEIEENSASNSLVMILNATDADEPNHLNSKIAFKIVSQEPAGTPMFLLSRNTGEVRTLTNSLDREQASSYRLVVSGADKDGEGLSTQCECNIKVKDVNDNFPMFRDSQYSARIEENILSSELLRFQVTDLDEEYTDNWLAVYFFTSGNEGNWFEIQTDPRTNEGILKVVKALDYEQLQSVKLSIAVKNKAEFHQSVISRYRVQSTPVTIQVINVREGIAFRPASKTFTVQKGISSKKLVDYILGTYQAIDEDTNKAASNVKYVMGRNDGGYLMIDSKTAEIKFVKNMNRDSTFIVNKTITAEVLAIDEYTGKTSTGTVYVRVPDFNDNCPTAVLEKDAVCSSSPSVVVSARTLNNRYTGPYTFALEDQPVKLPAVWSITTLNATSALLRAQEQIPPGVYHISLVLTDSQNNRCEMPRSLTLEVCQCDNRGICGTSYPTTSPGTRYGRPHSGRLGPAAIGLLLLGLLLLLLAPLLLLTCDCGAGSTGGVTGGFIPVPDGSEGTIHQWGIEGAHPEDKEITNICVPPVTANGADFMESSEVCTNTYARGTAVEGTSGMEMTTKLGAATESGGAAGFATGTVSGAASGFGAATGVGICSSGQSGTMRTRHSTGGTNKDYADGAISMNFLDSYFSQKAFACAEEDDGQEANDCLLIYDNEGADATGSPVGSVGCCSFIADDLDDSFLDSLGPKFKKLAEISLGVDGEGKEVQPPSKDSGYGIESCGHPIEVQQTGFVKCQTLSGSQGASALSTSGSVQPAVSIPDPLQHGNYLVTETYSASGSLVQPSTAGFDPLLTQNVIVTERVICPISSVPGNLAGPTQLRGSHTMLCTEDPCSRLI
* marks the source's active call; other numbers are inactive results; i = inactive; ? = inconclusive; · = no result given; + = active, no number.

SMILES	Vif imaging	T cell modulator	Myeloid diff MLP	DSG3 Ab inh
COc1ccc(S(=O)(=O)Nc2cc3c(C(C)=O)c(C)oc3c3ccccc23)cc1	102.0*	398.7	·	97.8
Cc1ccc(C(=O)N/N=C/c2ccc(OC(=O)c3ccccc3Cl)cc2)cn1	57.8*	189.7	i	?
O=C(ON=C1CCN(S(=O)(=O)c2ccccc2)CC1)c1ccc(F)cc1	7.7	343.0	i	96.9
CC(Sc1nc2ccccc2[nH]1)C(=O)NC1CCCCC1C (stereo unspecified)	-1.2	49.0*	i	·
O=C(CCl)NNC(=O)c1c(O)c2ccccc2[nH]c1=O	·	145.1	+	99.5
CC(NC(=O)C1CCN(CCOc2ccc(Cl)cc2)CC1)c1cccc2ccccc12 (stereo unspecified)	66.0*	·	i	·
COc1ccc(S(=O)(=O)NCc2ccc3c(c2)OCO3)cc1OC	113.7*	504.7	i	96.1
Nc1ccn([C@@H]2O[C@H](C(=O)N[C@H](CO)c3ccccc3)[C@@H](O)[C@H]2O)c(=O)n1	·	·	i	·
COc1cc(/C=N/N(c2ccccc2)c2ccccc2)ccc1O	3.7	178.2	i	123.2
OCC[C@@H]1C[C@H](O)[C@@H](O)[C@@]2(OCc3ccc(CO)cc32)O1	-0.6	·	i	·
Cc1ccc(-n2sc3ccccc3c2=O)cc1S(=O)(=O)N1CCCCC1	-16.0	400.0	i	12.3*
O=C(O)c1cc(-c2ccc3c(c2)OCO3)nc2ccc(Br)cc12	-4.5	419.9	i	33.1*
COc1ccc(NC(=O)CCn2c(=S)[nH]c3ccccc3c2=O)cc1OC	1.3	306.0	i	62.8*
COc1cc(Cl)c(C)cc1NC(=O)CN1C(=O)C2CC=CCC2C1=O (stereo unspecified)	58.8*	449.5	i	·
O=C(CNC(=O)c1ccc(Br)cc1)N=Nc1c(O)[nH]c2ccc([N+](=O)[O-])cc12	-7.9	183.4	?	35.0*
COc1cc(/C=C/C(=O)O)cc(S(=O)(=O)N(C)CCO)c1OC	1.4	0.0*	i	104.3
COc1ccc(C(=O)CC(Nc2ccc([N+](=O)[O-])cc2)c2ccc(Cl)cc2)cc1 (stereo unspecified)	-4.6	220.2	+	96.3
CCOc1cc(N2CCOCC2)c(OCC)cc1NC(=O)CN1C(=O)NC(CC)(c2ccc(F)cc2)C1=O (stereo unspecified)	-4.0	·	i	112.7
CCS(=O)(=O)c1nc(S(=O)(=O)c2ccc(C)cc2)c(N2CC(C)OC(C)C2)s1 (stereo unspecified)	1.1	338.7	+	·
CCN(C[C@H]1N[C@@](CC)(C(=O)OC)[C@H]2C(=O)N(Cc3ccccc3)C(=O)[C@@H]12)C(=O)Nc1ccc(C(F)(F)F)cc1	0.2	264.8	i	95.5
CCOc1ccc(OCCN2C(=O)c3ccccc3C2=O)cc1	-9.8	336.9	i	103.5
OC(c1ccccc1)C(O)c1ccccc1 (stereo unspecified)	-3.5	298.1	i	90.7*
O=C(Nc1cc(Cl)ccc1-n1cncn1)c1ccc([N+](=O)[O-])o1	0.3	107.0	·	103.6
CCCCCC(=O)NNC(=O)c1ccc(F)cc1	6.8	267.6	i	105.3
N#Cc1cn(-c2ccccc2)nc1-c1ccc2c(c1)OCCO2	8.3	469.4	i	-0.9*
SMILES	Vif imaging	T cell modulator	Myeloid diff MLP	DSG3 Ab inh
O=C(O)Cn1ccc2cc(S(=O)(=O)N3CCCCC3)ccc21	·	·	i	99.6
Cc1cc(C(C)(C)C)cc(C)c1C[n+]1ccc2ccccc2c1	-5.8	149.7	+	235.0
CCCNC(=O)C1(C)CCN(C(=O)c2ccc3c(c2)CCO3)C1 (stereo unspecified)	12.2	·	i	·
Cc1cc(NC(=O)CSc2nc3ccccc3c(=O)n2-c2ccccc2)no1	54.9*	282.1	i	82.1
COc1cc2c(cc1OC(C)=O)C(=O)CCCC2	-1.4	·	i	·
O=C(Nc1ccc(OCC(F)(F)C(F)F)cc1)c1ccncc1	8.5	484.9	i	-12.6*
Cc1ccc(CSc2nnc(-c3cccnc3)n2N)cc1	3.8	975.5	i	104.0
O=C(COc1ccc(-n2cnnn2)cc1)Nc1ccc(F)cc1	-1.6	378.3	i	94.0
Cc1cccc(NC(=O)CSc2nnc(CSc3nc(C)cc(C)n3)n2Cc2ccco2)c1	-2.6	419.0	+	·
COCCCn1c(=O)c2ccccc2n(Cc2cc(C(=O)OC)ccc2OC)c1=O	0.6	226.5	i	112.2
CCCCCN1C=CC=C/C1=C\C=C(C#N)C#N	-0.2	336.3	i	104.8

Screening data from PubChem BioAssay.
